ChEMBL document CHEMBL1795243, “New microtubule polymerization inhibitors comprising a nitrooxymethylphenyl group” (Bioorg Med Chem, 2011)
Active and inactive are the calls of the source. The calls are words filed in the database; no cut-off is given here.

Experiments:
[1] = test system: MCF7; experiment: Antiproliferative activity against human MCF7 cells after 72 hrs by cell counting kit analysis; assay type: functional, cell-based; details: MCF7, 72 h
In short: (§1)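 Cells grown with compound for 72 h, then growth quantified by WST-1 Cell Counting Kit. Final concentrations 1, 10, 25, 50, 100 and 200 μM. All media had 10% FBS, 37 °C, 5% CO2. Read-out IC50.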

[2] = test system: SK-BR-3; experiment: Antiproliferative activity against human SK-BR-3 cells after 72 hrs by cell counting kit analysis; assay type: functional, cell-based; details: SK-BR-3, 72 h; in short: as §1
[3] = test system: SW480; experiment: Antiproliferative activity against human SW480 cells after 72 hrs by cell counting kit analysis; assay type: functional, cell-based; details: SW480, 72 h; in short: as §1
[4] = test system: SW-620; experiment: Antiproliferative activity against human SW620 cells after 72 hrs by cell counting kit analysis; assay type: functional, cell-based; details: SW-620, 72 h; in short: as §1
[5] = test system: HCT-116; experiment: Antiproliferative activity against human HCT116 cells after 72 hrs by cell counting kit analysis; assay type: functional, cell-based; details: HCT-116, 72 h; in short: as §1
[6] = test system: MDA-MB-231; experiment: Antiproliferative activity against human MDA-MB-231 cells after 72 hrs by cell counting kit analysis; assay type: functional, cell-based; details: MDA-MB-231, 72 h; in short: as §1
[7] = test system: HCT-116; experiment: Cell cycle arrest in human HCT116 cells assessed as increase of phosphorylated histone H3 at Ser10 level at 20 to 40 uM after 24 hrs by Western blotting; assay type: functional, cell-based
In short: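 HCT116 (1.0×10^6/dish) serum-starved 24 h, then treated 24 h in serum-free medium (0.4% DMSO control). Lysed 1 h at 0 °C in modified lysis buffer (pH 8.0, 1% NP-40). 7.5 µg protein run on SDS-PAGE and PVDF blot, probed for phospho-histone H3 Ser10 and total H3, ECL detection. Five independent experiments.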

[8] = test system: HCT-116; experiment: Cell cycle arrest in human HCT116 cells assessed as increase of phosphorylated histone H3 at Ser10 level at 40 uM after 24 hrs using propidium iodide staining by flow cytometry (reference value: 1.4 %); assay type: functional
[9] = test system: HCT-116; experiment: Induction of apoptosis in human HCT116 cells at 40 uM after 48 hrs using FITC-TUNEL staining by flow cytometry (reference value: 7.3 %); assay type: functional
In short: (§2)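 HCT116 at 1.0×10^6 per 60 mm dish, treated 24 or 48 h (0.4% DMSO control). Floating plus adherent cells assayed with DeadEnd Fluorometric TUNEL System, and FITC-TUNEL-positive percentage read by flow cytometry. Five independent experiments.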

[10] = test system: HCT-116; experiment: Cell cycle arrest in human HCT116 cells assessed as accumulation at G0/G1 phase at 40 uM after 24 hrs by FACS analysis (reference value: 76.5 %); assay type: functional
[11] = test system: HCT-116; experiment: Cell cycle arrest in human HCT116 cells assessed as accumulation at S phase at 40 uM after 24 hrs by FACS analysis (reference value: 8.5 %); assay type: functional
[12] = test system: HCT-116; experiment: Induction of apoptosis in human HCT116 cells at 40 uM after 24 hrs using FITC-TUNEL staining by flow cytometry; assay type: functional; in short: as §2
[13] = test system: HCT-116; experiment: Cell cycle arrest in human HCT116 cells assessed as accumulation at sub-G1 phase at 40 uM after 24 hrs by FACS analysis (reference value: 6.2 %); assay type: functional
[14] = test system: HCT-116; experiment: Cell cycle arrest in human HCT116 cells assessed as accumulation at G2/M phase at 40 uM after 24 hrs by FACS analysis (reference value: 10.9 %); assay type: functional
[15] = target: Tubulin (Homo sapiens) (UniProt P68371+Q9H4B7+P0DPH7+P68366+Q13509+Q71U36+P04350+Q3ZCM7+P07437+P68363+Q9BQE3+Q6PEY2+Q13885+Q9BVA1+Q9BUF5); experiment: Inhibition of alpha-tubulin polymerization in human HT1080 cells assessed as disruption of microtubule structures at 100 nM after 4 hrs using Hoechst staining by fluorescence microscopic analysis; assay type: cell-based; details: HT-1080

| Structure (SMILES) | IC50 [1] [µM] | IC50 [2] [µM] | IC50 [3] [µM] | IC50 [4] [µM] | IC50 [5] [µM] | IC50 [6] [µM] | inhibition [15] | Activity [7] | Activity [8] [%] | Activity [9] [%] | Activity [10] [%] | Activity [11] [%] | Activity [12] [%] | Activity [13] [%] | Activity [14] [%] |
| --- | --- | --- | --- | --- | --- | --- | --- | --- | --- | --- | --- | --- | --- | --- | --- |
| O=C(Nc1ccccc1OC(=O)c1ccc(CCl)cc1)c1ccc(CCl)cc1 | 58.1 | 0.6 | 6.9 | 0.8 | 0.6 | 0.8 | – | – | – | – | – | – | – | – | – |
| CC(=O)Oc1ccccc1C(=O)Oc1ccc(CO[N+](=O)[O-])cc1 | > 100 | 30.5 | 19.1 | 15.1 | 68 | 14.4 | – | inactive | 1.7 | 3.6 | 53.7 | 18.8 | 4 | 15.3 | 12 |
| CC(=O)O[C@H]1C(=O)[C@@]2(C)[C@H]([C@H](OC(=O)c3ccccc3)[C@]3(O)C[C@H](OC(=O)[C@H](O)[C@@H](NC(=O)c4ccccc4)c4ccccc4)C(C)=C1C3(C)C)[C@]1(OC(C)=O)CO[C@@H]1C[C@@H]2O | – | – | – | – | – | – | inactive | – | – | – | – | – | – | – | – |

More lines, main results first:

| IC50 [1] [µM] | IC50 [2] [µM] | IC50 [3] [µM] | IC50 [4] [µM] | IC50 [5] [µM] | IC50 [6] [µM] | inhibition [15] | Structure (SMILES) | Activity [7] | Activity [8] [%] | Activity [9] [%] | Activity [10] [%] | Activity [11] [%] | Activity [12] [%] | Activity [13] [%] | Activity [14] [%] |
| --- | --- | --- | --- | --- | --- | --- | --- | --- | --- | --- | --- | --- | --- | --- | --- |
| > 100 | 8.2 | 13.3 | 8.4 | 19.3 | 8.4 | – | O=C(Nc1ccccc1)c1cccc(CO[N+](=O)[O-])c1 | – | – | – | – | – | – | – | – |
| > 100 | 9.8 | > 100 | > 100 | 24.8 | > 100 | – | O=C(Nc1ccccc1)c1ccc(CO)cc1 | – | – | – | – | – | – | – | – |
| > 100 | > 100 | > 100 | > 100 | > 100 | > 100 | – | O=C(Nc1ccccc1)c1ccccc1 [N-PHENYLBENZAMIDE] | – | – | – | – | – | – | – | – |
| 54.3 | 0.7 | 0.9 | 0.8 | 1.2 | 0.8 | – | O=C(Nc1ccccc1)c1ccc(CCl)cc1 | – | – | – | – | – | – | – | – |
